System: MS2 coat protein
Test: apparent Kd, MS2 coat protein; higher = weaker binding; RNA-MaP array; FMN 200 µM where present
Outline: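 Each design was made on Illumina sequencing-chip clusters by stalled E. coli RNA polymerase and titrated with SNAP-549-labelled MS2 coat protein from 0.7 or 1.5 nM, doubling to 3 µM, in the absence and then the presence of constant ligand. The buffer was 100 mM Tris-HCl pH 7.5, 80 mM KCl, 4 mM MgCl2, BSA, DTT, yeast tRNA and Tween-20. The apparent Kd is the median of filtered per-cluster fits of binding curves, with green signal normalised to red-channel RNA signal and control-cluster median Fmax.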

[1] = designed as: ON switch for flavin mononucleotide, no ligand
[2] = ligand present: flavin mononucleotide, designed as: ON switch for flavin mononucleotide
[3] = designed as: OFF switch for flavin mononucleotide, no ligand
[4] = ligand present: flavin mononucleotide, designed as: OFF switch for flavin mononucleotide

| Sequence | apparent Kd [1] | apparent Kd [2] | apparent Kd [3] | apparent Kd [4] |
| --- | --- | --- | --- | --- |
| UGGUCAUCAUCAGGAUAUUAACGUGGGCUACAUUAAGAAGGGAUAGUGGGAGAGGAAGUGAAACAUGAGGAUCACCCAUGUUGU | 0.0135 µM | 0.0114 µM |  |  |
| GCUCAGUAAGGAUAUUAAUGACGCUGUUAUUCAGCGUCAGCUGAGAAGGUACAUGAGGAUCACCCAUGUGGUGA |  |  | 0.21 µM | 0.117 µM |
| GGGUACAUCGGAGGAUAUCAUGUAAAUACAUGAGGAUCACCCAUGUCGAUGGAGACAUCGGAGAUUGAGAAGGUCGAUGUACCG | 0.197 µM | 0.00952 µM |  |  |
| UUGGACGUCGCAGGAUAUGUAGGAUAUUCCUACAUGAGGAUCACCCAUGUUGACAUGGAAGAAGGACAGAAGGACGAUGUCCAU | 0.693 µM | 0.00915 µM |  |  |
| CCACGGUAUGUAGGAUAUGCAUAGCAUUGCUAUGCAGAAGGACAUGAGGAUCACCCAUGUAUGUAUUCCAUACUAAUCCCGUGU |  |  | 0.00629 µM | 0.0059 µM |
| CGCAACUCAGAUCUGUUAAACAUGAGGAUCACCCAUGUAUUGAGAAGGAGGAAGAAGAGAGAUUCCUAGGAUAUCAGAGUUGCG |  |  | 0.00662 µM | 0.00698 µM |
| AUAUGUAACUAGGAUAUCAGCAUACUUCAAUGUUGAGAAGGAGUUACAUGAGGAUCACCCAUGUAUCCAACAUG |  |  | 0.0405 µM | 0.0286 µM |
| UUACAGUGCGGGUAGGAUAUGUAGGGUGGUACAUGAGGAUCACCCAUGUAUCCACCCUUCUACCGGCAGAAGGGCCUGUCACUGC | 0.017 µM | 0.0135 µM |  |  |
| GUAGUCAGUAAUGAAAGCCCGGGCGCAGAAGGCCAGACACAUGAGGAUCACCCAUGUAUCCCUAUGGAGGAUAUGUGUCACGUG | 0.113 µM | 0.0305 µM |  |  |
| UAGAAGUCAGGAUAUCCUGCUCGUCACUUGCGUGAUGAGUAGGAGAAGGGACAUGAGGAUCACCCAUGUAAAGU |  |  | 0.0565 µM | 0.0639 µM |
| UUGGACGUCGUAGGAUAUGUAGGAUAUUCCUACAUGAGGAUCACCCAUGUUGACAGGGAAGAAGGACAGAAGGACGAUGUCCAU | 0.017 µM | 0.00401 µM |  |  |
| GCUAGUAUUGCAGGAUAUUGUGUUUAAGGAUGGCAAGAAGGGCAUUACAUGAGGAUCACCCAUGUUUUCCGUAGUCAUACUAGC |  |  | 0.00734 µM | 0.00728 µM |
| UAAACAUGAGGAUCACCCAUGUAAUGAUCGGUUGAUGAAAGUGAGGAUAUACAAAAUUUUAUGGAGUAGAAGGCACUGGGUUCU | 0.0499 µM | 0.0403 µM |  |  |
| UUUAUAUAGUAAGGAUAUGUAUUAUUUUUUUCAACAGAAGGUACUGACAUGAGGAUCACCCAUGUUUUAGUGUGGGCAUGUAGU |  |  | 0.384 µM | 0.45 µM |
| AAACAUGUCCGAGGAUAUCUGGAAACAUUUUCAAGAGAAGGCGGACAUGAGGAUCACCCAUGUCUCUCCUCAUCAACUAUAAAU |  |  | 0.00824 µM | 0.0606 µM |
| AAAACACAUGAGGAUCACCCAUGUGAGGAUAUGUUAAUUUCGGCCAAAGCCGAAAUUAACAGAAGGCACAUAAA |  |  | 0.0499 µM | 0.0451 µM |
| UAUUUAUAAUAUUUUAACAUGAGGAUCACCCAUGUCGCUAGACAGGAUAUAUUUUAUUUUUUUAAGUAGAAGGGUCAUAUAUUU | 0.084 µM | 0.103 µM |  |  |
| AACAGUAGAGGAUAUACAUGAGGAUCACCCAUGUGAUAUUUACGUGGCGUACCACGAAGUAGAAGGCUACUGGA |  |  | 0.0307 µM | 0.265 µM |
| GCGGAGAUACAGAAGGGAUAAGCCCUGGGCUAAUCAGGAUAUGUACGACGCAUCGUACAUGAGGAUCACCCAUGUAGCCGCUUG | 0.483 µM | 0.0856 µM |  |  |
| GUAGCAUAGACAGGAUAUCUAUACCCGAAAGGGACAUGAGGAUCACCCAUGUUGCGAAAGCGGUGGGAGAAGGGUCUAUGCUAC | 0.0254 µM | 0.00604 µM |  |  |
| AAUAACAGAGGAUAUACUAUUUUAUGUGUUUGUUGUUUUAAACAUGAGGAUCACCCAUGUAGAAGGCUGAGUAA |  |  | 0.0243 µM | 0.0304 µM |
| AAUUAUUUAUGAGGAUAUUGUGGUGAAACACCACAAGAAGGCAUGAUACACAUGAGGAUCACCCAUGUGAGCCUGAUGCUUAUG |  |  | 0.0167 µM | 0.0201 µM |
| CAGCAUCAUGUAGGAUAUGCGUGGCGAAGCUAUGCAGAAGGACAUGAGGAUCACCCAUGUCUUACCUAGCGUACUAGGUUGCUG |  |  | 0.0073 µM | 0.0166 µM |
| GUAUCUUACCGAGGAUAUUUACGAUUAGUGUAGACAUGAGGAUCACCCAUGUGGCCUUAGUCACGGGAGAAGGCGGUUUGAUAC | 0.233 µM | 0.059 µM |  |  |

| Sequence | apparent Kd [1] | apparent Kd [2] | apparent Kd [3] | apparent Kd [4] |
| --- | --- | --- | --- | --- |
| ACAUGAGGAUCACCCAUGUAUUACAUGGUUAUGUUUAUUAACAGAAGGCGAAAUUACCACUGAAUCGAGGAUAUGUAUUCUAUA |  |  | 0.0534 µM | 0.0451 µM |
| AGCUGUGGCCGAGGAUAUCUGUCUCAUAAAACCGAAAUAUAAUCGGACAUGAGGAUCACCCAUGUAGAGAAGGCGGUCUCAGCA |  |  | 0.0213 µM | 0.0837 µM |
| CGCAAGUAUACAUGAGGAUCACCCAUGUCAGAAAGGGUAAUCAGAAGGUACUAUUAGAGAAAGAGUAAGGAUAUGAAAUUUGCG | 0.747 µM | 0.125 µM |  |  |
| GCCAGGAUGUGAGGAUAUGCUGAGGAUAACUCAGCAGAAGGCACAUGAGGAUCACCCAUGUACACUUAUCAUAAAUACCCUGGC |  |  | 0.0119 µM | 0.0163 µM |
| CCUUAAAAGAUCCAAAAUUACAACAUGAGGAUCACCCAUGUGCAGGAUAUCGUGCCAGUGAUGUACGAGAAGGGCAGACUCUGC |  |  | 0.147 µM | 0.17 µM |
| AAAAAACAUGAGGAUCACCCAUGUAAGGAUAUCGUGCAGAAAAAAAAAAAAAACUGCACGAGAAGGUACAAGGA |  |  | 0.0744 µM | 0.108 µM |
| UAGUUACAUGAGGAUCACCCAUGUGAGGAUAUGAGUCAGUCACGGUGACGUGGCUGACUCAGAAGGCACUAUGG |  |  | 0.198 µM | 0.154 µM |
| UGAACUAUGUAGAAGGCCCUCAUUAAUAUGAAGGGAGGAUAUACAUGAGGAUCACCCAUGUGAAGAGCAAGAGGGUUUAACAGA |  |  | 0.0891 µM | 0.479 µM |
| GUUAAUUAGUGAGGAUAUACAGAAAUUAAAACUGUAGAAGGCACAUUCCUCAAGACAUGAGGAUCACCCAUGUGAUAAUAAGAU |  |  | 0.0352 µM | 0.127 µM |
| UAUAUAUAGUAAGGAUAUGUAUUUAAUUUAUAAACAGAAGGUACUGACAUGAGGAUCACCCAUGUUUUAGUGUGGGCAUGUAGA |  |  | 0.0979 µM | 0.147 µM |
| AUAUUGUGAGGAUAUGAACUAAGUAUCGAAAGAUACUAAGUUCAGAAGGCACAUGAGGAUCACCCAUGUUUCUC |  |  | 0.0767 µM | 0.729 µM |
| AUAGGUCAAGGAUAUACAUGAGGAUCACCCAUGUAAAUAACUCCAUCCAACUCCACAAGUAGAAGGUGAAAUAA |  |  | 0.017 µM | 0.0165 µM |
| UGAAAUCAUGUAGGAUAUGCAUGGCGAAGCUACGCAGAAGGACAUGAGGAUCACCCAUGUUAUAGCUACCCAGUUCGGUGGCAG |  |  | 0.0462 µM | 0.174 µM |
| GCGCAGUCAGGAUAUGCCGCUGGCGAUCACCGUGGGCAAAGGCAGAAGGGACAUGAGGAUCACCCAUGUGGCGC |  |  | 0.0721 µM | 0.0329 µM |
| GGUACUCAAAGAGUACCAAUACGAACAUGAGGAUCACCCAUGUAGGAUAUGCUCAAAACGGAGUAGCAGAAGGACAUGUGCCUA |  |  | 0.0126 µM | 0.0322 µM |
| AUAAUUUUAUUUUUCCCAAGAAUCAGAAGGCGUUACAUGAGGAUCACCCAUGUUUUGUAUAGUAACGAGGAUAUGAUAUGGUUA |  |  | 0.0152 µM | 0.0147 µM |
| GCUACAUAUUUUAAGUUUGAUUAUCUAGAAGGUAGAUACAUGAGGAUCACCCAUGUUUAGAGUUCUAAGGAUAUAGUUUGUAGC | 0.00612 µM | 0.00591 µM |  |  |
| GGAGCACAUGAAUACAUGAGGAUCACCCAUGUCAAAAGAUAUGAGGAUAUGGAUCGGAAAACGAUCUAGAAGGCAUAGUGCUCC | 0.0288 µM | 0.00698 µM |  |  |
| GCACAUGAUACAGGAUAUGUUUUGGAUUUUAUAUGCAGUUAUAAUUUUUUGACAGAAGGGUAUACAUGAGGAUCACCCAUGUGC |  |  | 0.161 µM | 0.075 µM |
| CAGUACUGAGGAUAUACAUGAGGAUCACCCAUGUGUCCCAGCUAGGAAACUAGCAAAAGUAGAAGGCAGUACUG |  |  | 0.0236 µM | 0.537 µM |
| UGUCAUAUAUAGAAGGGUAGUAGGGAUUUACAUGAGGAUCACCCAUGUAUUAUAGGAUAUGUGUAUAGUUUUUAUUCAAGUUUA |  |  | 0.0247 µM | 0.0187 µM |
| UUUCCGCGAGGAUAUGCGGGUUGUGCUUUUCAUUUCUUACAACAUGAGGAUCACCCAUGUAGAAGGUGCUUCUU |  |  | 0.174 µM | 0.156 µM |
| GUAUCCGCUGAGGAUAUAAACUCCCUUGAGGGUUUAGAAGGCAGCACAUGAGGAUCACCCAUGUGGUAAGUUUG |  |  | 0.0171 µM | 0.0292 µM |
| GUGUGUUGCGGGCAGGAUAUGUACUUGAGUACAUGAGGAUCACCCAUGUGCGGGUGUUUCACCCGACAGAAGGGCCUAUCGCGAC | 0.977 µM | 0.309 µM |  |  |

Reference: the EternaBench riboswitch data
